In ChEMBL document CHEMBL2176891, “Structural investigation of anti-Trypanosoma cruzi 2-iminothiazolidin-4-ones allows the identification of agents with efficacy in infected mice” (J Med Chem, 2012):
The source made the active and inactive calls. No cut-off for these calls is given here.

Legend:
Trypanosoma cruzi [1] = test: Antitrypanosomal activity against trypomastigotes of Trypanosoma cruzi Y infected in LLC-MK2 cells assessed as parasite motility after 24 hrs; format: functional, organism-based; conditions: LLC-MK2, 24 h
Outline: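 Y strain bloodstream trypomastigotes taken from LLC-MK2 culture supernatant, 4 × 10⁵ cells/well. Five compound concentrations (DMSO), triplicate, 24 h at 37 °C, 5% CO₂. Viable parasites judged by motility in a Neubauer chamber. Inhibition calculated relative to untreated culture; IC50 by nonlinear regression.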

Trypanosoma cruzi [2] = test: Antitrypanosomal activity against epimastigotes of Trypanosoma cruzi Y in axenic culture assessed as parasite motility after 11 days; conditions: 264 h
[3] = target: Cruzipain (Trypanosoma cruzi) (UniProt P25779); test: Inhibition of Trypanosoma cruzi recombinant cruzain using Z-FR-AMC as substrate at 20 uM preincubated for 10 mins before substrate addition
[4] = Cytotoxicity against BALB/c mouse splenocytes assessed as highest nontoxic concentration by measuring [3H]-thymidine incorporation after 24 hrs by beta-radiation counting; format: cell-based, Splenocyte; conditions: mouse, splenocytes, read-out: Activity
Outline: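 BALB/c splenocytes, 5 × 10⁶ cells/well in RPMI-1640 with 10% FBS. Compound in DMSO at 1.0, 10 and 100 μg/mL or more, triplicate; untreated and saponin controls. 24 h at 37 °C, 5% CO₂. 1.0 μCi ³H-thymidine added, incorporation read by β-counting as % of untreated. Highest nontoxic concentration estimated.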

Trypanosoma cruzi [5] = test: Antitrypanosomal activity against trypomastigotes of Trypanosoma cruzi Y infected in mouse peritoneal macrophages assessed as reduction of intracellular parasite level at 10 uM after 4 days; format: functional, organism-based
Outline: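 Peritoneal exudate macrophages, 2 × 10⁵/well on coverslips, infected with Y strain trypomastigotes at 10 parasites per macrophage for 2 h, then washed. Compound in DMSO added for 6 h, medium replaced, culture continued 4 days. After methanol fixation and Giemsa staining, 100 cells per slide counted for % infected macrophages and amastigotes per cell. IC50 based on % infected cells versus untreated.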

[6] = target: Cruzipain (Trypanosoma cruzi) (UniProt P25779); test: Inhibition of Trypanosoma cruzi recombinant cruzain using Z-FR-AMC as substrate at 100 uM preincubated for 10 mins before substrate addition
Outline: (§1)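 Recombinant cruzain preincubated 10 min at room temperature with compound (DMSO) in phosphate buffer containing EDTA, 100 mM NaCl and DTT. Z-FR-AMC then added; final 0.5 nM enzyme and 2 μM substrate. Fluorescence read at 1, 5 and 10 min; % inhibition versus no-inhibitor control. Single-point values are triplicate means; IC50 by nonlinear regression from multiple concentrations. Some runs used 0.01% Triton X-100.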

Procathepsin L [7] = target: T1, Procathepsin L (Homo sapiens, UniProt P07711); test: Inhibition of recombinant cathepsin L using ZFR-pNA as substrate preincubated for 45 mins
Outline: (§2)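 Recombinant cathepsin L or S activated with 1 mM DTT in 0.1 M acetate pH 5.5. Preincubated 45 min at room temperature with compound in phosphate buffer with 0.1% BSA, 1 mM EDTA and 0.001% Tween. Z-FR-pNA added, reaction 5 min; final 30 nM enzyme and 5.0 μM substrate. Triplicate runs; IC50 from at least seven concentrations.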
Target sequence in this assay (P07711 whole entry): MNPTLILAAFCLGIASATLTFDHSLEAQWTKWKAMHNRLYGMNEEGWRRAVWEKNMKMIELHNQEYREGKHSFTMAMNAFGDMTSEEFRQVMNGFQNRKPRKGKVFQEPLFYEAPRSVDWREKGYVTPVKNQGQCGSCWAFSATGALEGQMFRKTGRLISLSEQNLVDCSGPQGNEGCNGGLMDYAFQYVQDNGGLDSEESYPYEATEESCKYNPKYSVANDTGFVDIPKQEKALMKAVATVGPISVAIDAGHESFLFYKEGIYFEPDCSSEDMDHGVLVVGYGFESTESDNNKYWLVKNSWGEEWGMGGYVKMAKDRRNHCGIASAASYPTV

Cathepsin S = Cathepsin S (Homo sapiens, UniProt P25774); test: Inhibition of recombinant cathepsin S using ZFR-pNA as substrate preincubated for 45 mins; outline: as §2
Cruzipain = Cruzipain (Trypanosoma cruzi, UniProt P25779); test: Inhibition of Trypanosoma cruzi recombinant cruzain using Z-FR-AMC as substrate preincubated for 10 mins before substrate addition; outline: as §1
Procathepsin L [8] = target: T1, Procathepsin L; test: Inhibition of recombinant cathepsin L using ZFR-pNA as substrate at 100 uM preincubated for 45 mins; outline: as §2
Target sequence in this assay (P07711 114-333 limits assumed): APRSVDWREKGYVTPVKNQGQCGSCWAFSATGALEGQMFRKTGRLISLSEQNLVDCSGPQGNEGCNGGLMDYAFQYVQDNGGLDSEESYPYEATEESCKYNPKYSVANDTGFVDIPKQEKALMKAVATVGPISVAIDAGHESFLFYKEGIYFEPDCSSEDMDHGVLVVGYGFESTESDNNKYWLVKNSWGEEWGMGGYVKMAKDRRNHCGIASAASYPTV

Trypanosoma cruzi [9] = test: Inhibition of trypomastigotes of Trypanosoma cruzi Y invasion to mouse peritoneal macrophages at 50 uM […]; format: functional, organism-based

Cruzipain, sequence (P25779 whole entry): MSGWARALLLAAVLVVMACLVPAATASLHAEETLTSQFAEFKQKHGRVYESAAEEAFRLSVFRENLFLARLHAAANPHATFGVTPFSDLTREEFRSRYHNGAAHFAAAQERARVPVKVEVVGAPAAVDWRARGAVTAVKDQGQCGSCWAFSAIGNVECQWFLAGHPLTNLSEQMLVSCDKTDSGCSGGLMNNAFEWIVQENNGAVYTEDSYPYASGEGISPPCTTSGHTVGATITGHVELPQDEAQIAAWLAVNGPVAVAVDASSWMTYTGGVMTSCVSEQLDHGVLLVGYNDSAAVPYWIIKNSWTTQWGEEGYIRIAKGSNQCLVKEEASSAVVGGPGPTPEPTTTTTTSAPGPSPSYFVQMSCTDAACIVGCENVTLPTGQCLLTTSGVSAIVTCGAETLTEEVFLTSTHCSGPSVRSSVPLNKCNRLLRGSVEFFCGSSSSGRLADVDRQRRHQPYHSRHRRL
Cathepsin S, sequence (P25774 whole entry): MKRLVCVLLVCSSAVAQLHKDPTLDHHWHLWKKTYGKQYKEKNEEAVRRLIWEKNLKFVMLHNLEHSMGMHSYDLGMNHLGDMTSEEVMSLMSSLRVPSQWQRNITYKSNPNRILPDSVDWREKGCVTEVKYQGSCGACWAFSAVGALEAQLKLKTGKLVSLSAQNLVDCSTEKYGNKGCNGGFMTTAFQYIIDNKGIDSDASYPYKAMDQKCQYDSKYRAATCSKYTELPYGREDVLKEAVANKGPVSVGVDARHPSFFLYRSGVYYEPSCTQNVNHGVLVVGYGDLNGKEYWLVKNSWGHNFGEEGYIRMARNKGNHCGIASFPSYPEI
Cruzipain (Trypanosoma cruzi), sequence (P25779 123-467 limits assumed): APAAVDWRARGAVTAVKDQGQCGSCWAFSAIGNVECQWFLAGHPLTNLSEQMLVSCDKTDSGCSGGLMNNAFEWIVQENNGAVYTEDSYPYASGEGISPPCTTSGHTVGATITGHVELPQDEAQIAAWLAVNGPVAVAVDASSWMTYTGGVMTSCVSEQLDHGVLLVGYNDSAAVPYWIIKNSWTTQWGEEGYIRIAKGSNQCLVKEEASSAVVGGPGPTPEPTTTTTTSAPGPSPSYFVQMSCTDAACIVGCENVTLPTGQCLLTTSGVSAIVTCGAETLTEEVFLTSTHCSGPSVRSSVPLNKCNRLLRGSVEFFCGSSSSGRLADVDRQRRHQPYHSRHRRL

SMILES	IC50 (Trypanosoma cruzi [1]) [µM]	IC50 (Trypanosoma cruzi [2]) [µM]	inhibition [3]	MNTC at 24 h [4] [µg/mL]	further results
COc1ccc(-c2csc(N/N=C(\C)COc3ccccc3)n2)cc1	17.8	14.9	inactive	100	–
C/C(COc1ccccc1)=N\Nc1nc(-c2ccc(F)cc2)cs1	11.5	41.3	inactive	> 100	–
C/C(COc1ccccc1)=N\Nc1nc(-c2ccc(Cl)cc2)cs1	–	57.1	13%	100	–
C/C(COc1ccccc1)=N\Nc1nc(-c2ccc(Br)cc2)cs1	–	49.8	25%	100	–
C/C(COc1ccccc1)=N\Nc1nc(-c2ccc([N+](=O)[O-])cc2)cs1	5.7	1.9	inactive	100	Activity (Trypanosoma cruzi [5]): Active
C/C(COc1ccccc1)=N\Nc1nc(-c2cccc([N+](=O)[O-])c2)cs1	3.8	4	inactive	100	–
C/C(COc1ccccc1)=N\Nc1nc(-c2ccc(Cl)c(Cl)c2)cs1	17	19	20%	25	–
C/C(COc1ccccc1)=N\Nc1nc(-c2ccc(Cl)cc2Cl)cs1	17	42.2	40%	< 1	–
C/C(COc1ccccc1)=N\Nc1nc(-c2ccc(Cl)c(Cl)c2Cl)cs1	–	–	inactive	> 1	–
C/C(COc1ccccc1)=N\Nc1nc(-c2ccc(C(C)(C)C)cc2)cs1	–	–	inactive	50	–
C/C(COc1ccccc1)=N\Nc1nc(-c2ccc3ccccc3c2)cs1	36.4	83	inactive	> 100	–
C/C(COc1ccccc1)=N\Nc1nc(-c2ccco2)cs1	17.7	–	–	> 100	inhibition [6]: 4.7%
C/C(COc1ccccc1)=N\Nc1nc(-c2cccs2)cs1	37.6	16.6	–	50	inhibition [6]: 30%
C/C(COc1ccccc1)=N\N=c1\scc(-c2ccccc2)n1C	175	25.6	inactive	10	–
C/C(COc1ccccc1)=N\N=c1\scc(-c2ccccc2)n1-c1ccccc1	61.1	2.6	inactive	> 100	–
C/C(COc1ccccc1)=N\N=C1\SCC(=O)N1c1ccccc1	18	25.8	66%	> 100	IC50 (Procathepsin L [7]): > 100 µM; IC50 (Cathepsin S): > 100 µM; IC50 (Cruzipain; read-out: IC50): 10.2 µM; inhibition (Procathepsin L [8]): 0%
C/C(COc1ccccc1)=N\Nc1nc(-c2ccccn2)cs1	34.8	11.8	inactive	100	–

SMILES	IC50 (Trypanosoma cruzi [1]) [µM]	IC50 (Trypanosoma cruzi [2]) [µM]	inhibition [3]	MNTC at 24 h [4] [µg/mL]	further results
C/C(COc1ccccc1)=N\Nc1nc(-c2cccnc2)cs1	12.3	20.5	inactive	100	–
C/C(COc1ccccc1)=N\Nc1nc(-c2ccc(C)cc2)cs1	49.7	67	inactive	100	–
C/C(COc1ccccc1)=N\N=C1\SCC(=O)N1C	–	–	0%	> 100	IC50 (Cruzipain): ND(Insoluble)
C[C@@H]1[C@H](O)[C@@H](C)/C=C/C=C/C=C/C=C/C=C/C=C/C=C/[C@H](O[C@@H]2O[C@H](C)[C@@H](O)[C@H](N)[C@@H]2O)C[C@@H]2O[C@](O)(C[C@@H](O)C[C@@H](O)[C@H](O)CC[C@@H](O)C[C@@H](O)CC(=O)O[C@H]1C)C[C@H](O)[C@H]2C(=O)O	–	–	–	–	inhibition (Trypanosoma cruzi [9]): Active
C/C(COc1ccccc1)=N\N=C1\SC(C)C(=O)N1c1ccccc1 (racemic)	29	31.8	50%	100	IC50 (Cruzipain; read-out: IC50): 10.8 µM; inhibition (Procathepsin L [8]): 0%; Activity (Trypanosoma cruzi [5]): Active
CCC1S/C(=N/N=C(\C)COc2ccccc2)NC1=S (racemic)	31.5	26.1	48%	25	IC50 (Procathepsin L [7]): 13.8 µM; IC50 (Cruzipain; read-out: IC50): 18.7 µM; inhibition (Procathepsin L [8]): 81%
CCC1S/C(=N/N=C(\C)COc2ccccc2)N(c2ccc(C)cc2)C1=O (racemic)	19.9	15	65%	100	IC50 (Cruzipain; read-out: IC50): 11.8 µM
CCC1S/C(=N/N=C(\C)COc2ccccc2)N(c2ccc(OC)cc2)C1=O (racemic)	9	6.8	71%	100	IC50 (Cruzipain; read-out: IC50): 8.7 µM
CCC1S/C(=N/N=C(\C)COc2ccccc2)N(C2CCCCC2)C1=O (racemic)	–	–	10%	> 100	–
C/C(COc1ccccc1)=N\N=C1/NC(=O)C(C)S1 (racemic)	–	–	3%	> 100	inhibition (Procathepsin L [8]): 0%
CCC1S/C(=N/N=C(\C)COc2ccccc2)NC1=O (racemic)	–	–	5%	> 100	inhibition (Procathepsin L [8]): 5%
C/C(COc1ccccc1)=N\N=C1/NC(=O)C(C(C)C)S1 (racemic)	16.8	12.2	60.8%	> 100	IC50 (Cruzipain; read-out: IC50): 18.9 µM; inhibition (Procathepsin L [8]): 11%
C/C(COc1ccccc1)=N\N=C1\SC(C)C(=O)N1C (racemic)	–	–	0%	25	–
CCC1S/C(=N/N=C(\C)COc2ccccc2)N(C)C1=O (racemic)	–	–	50%	> 100	IC50 (Procathepsin L [7]): > 100 µM; IC50 (Cathepsin S): > 100 µM; IC50 (Cruzipain; read-out: IC50): 31.9 µM; inhibition (Procathepsin L [8]): 6%
C/C(COc1ccccc1)=N\N=C1\SC(C(C)C)C(=O)N1C (racemic)	10.7	14	81%	> 100	IC50 (Procathepsin L [7]): > 100 µM; IC50 (Cathepsin S): > 100 µM; IC50 (Cruzipain; read-out: IC50): 8 µM; inhibition (Procathepsin L [8]): 0%
CC1CS(=O)(=O)CCN1/N=C/c1ccc([N+](=O)[O-])o1 (stereo not given) [NIFURTIMOX]	2.7	1.9	–	1	–
